In ChEMBL document CHEMBL4706649, “Design, synthesis and biological evaluation of new benzoxazolone/benzothiazolone derivatives as multi-target agents against Alzheimer's disease” (Eur J Med Chem, 2021):
The source made the active and inactive calls. The rule behind the calls is not given here.

Key:
THP-1 [1] = experiment: Antiinflammatory activity in LPS-induced human THP-1 cells assessed as reduction in TNFalpha release at 10 uM peincubated for 1 hr followed by LPS stimulation and measured after 24 hrs by EIA; format: functional, cell-based; settings: time 25.0 hrs
Method in brief: (§1)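 THP-1 cells grown in RPMI 1640 with 10% FCS, penicillin and streptomycin at 37 °C, 5% CO2, then plated overnight at 4×10⁴ cells/well. Test compound added 1 h before 100 ng/ml E. coli O111:B4 LPS; 24 h incubation. Untreated and LPS-only controls. […]; cytokine read by EIA at 450 nm against a standard curve. At least triplicate.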

Homo sapiens [2] = organism: Homo sapiens; experiment: Reversible inhibition of recombinant human BChE assessed as residual activity at 0.1 times IC50 using butyrylthiocholine iodide as substrate preincubated for 30 mins followed by 100-fold dilution in presence of substrate and measured after 15 mins by Ellman's method relative to control; settings: time 45.0 min
THP-1 [3] = experiment: Antiinflammatory activity in LPS-induced human THP-1 cells assessed as reduction in IL1beta release at 10 uM peincubated for 1 hr followed by LPS stimulation and measured after 24 hrs by EIA; format: functional, cell-based; settings: time 25.0 hrs; method in brief: as §1
THP-1 [4] = experiment: Antiinflammatory activity in LPS-induced human THP-1 cells assessed as reduction in IL6 release at 10 uM peincubated for 1 hr followed by LPS stimulation and measured after 24 hrs by EIA; format: functional, cell-based; settings: time 25.0 hrs; method in brief: as §1
Homo sapiens [5] = organism: Homo sapiens; experiment: Reversible inhibition of recombinant human BChE assessed as residual activity at IC50 using butyrylthiocholine iodide as substrate preincubated for 30 mins followed by 100-fold dilution in presence of substrate and measured after 15 mins by Ellman's method relative to control; settings: time 45.0 min
THP-1 [6] = experiment: Antiinflammatory activity in LPS-induced human THP-1 cells assessed as reduction in nitric oxide release at 10 uM peincubated for 1 hr followed by LPS stimulation and measured after 24 hrs by ELISA; format: functional, cell-based; settings: time 25.0 hrs
Method in brief: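 THP-1 cells plated overnight at 4×10⁴ cells/well, given test compound 1 h before 100 ng/ml LPS (E. coli O111:B4), then incubated 24 h. Cell-free supernatants stored at −20 °C, then NO measured by ELISA kit (sensitivity 1,12 […]) from a standard curve. Untreated cells as negative control, LPS-only as positive control. At least triplicate.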

Acetylcholinesterase [7] = target: Acetylcholinesterase (Homo sapiens, UniProt P22303); experiment: Inhibition of recombinant human AChE expressed in HEK293 cells using acetylthiocholine iodide as substrate preincubated for 10 mins followed by substrate addition and measured for 10 mins by Ellman's method
[8] = Cytotoxicity against mouse 3T3 cells assessed as cell viability at 10 uM measured after 24 hrs by MTT assay relative to control; format: cell-based; settings: read-out: Activity
Method in brief: (§2)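 3T3 fibroblasts (ATCC CCL92) grown as adherent monolayers in DMEM with 10% inactivated FBS, 2 mM L-glutamine and penicillin/streptomycin at 37 °C, 5% CO2. Cells exposed to compounds for 24 h. MTT added for 4 h, formazan dissolved in SDS for 24 h, OD read at 570 nm. Viability given as % of untreated OD; at least triplicate, mean ± SD.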

[9] = Induction of apoptosis in mouse 3T3 cells assessed as viable cells at 10 uM measured after 24 hrs by Annexin V-FITC/propidium iodide staining based flow cytometry (reference value: 98.83 to 99%); format: cell-based; settings: read-out: Activity
Method in brief: (§3)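 3T3 fibroblasts exposed to compound for 24 h, with untreated cells as negative control. Cells trypsinized, PBS-washed, stained with Annexin V-FITC and PI by kit protocol, then analysed by flow cytometry. Populations: live (Annexin−/PI−), early apoptotic (Annexin+/PI−), late apoptotic (Annexin+/PI+) and dead (Annexin−/PI+). Percentages given as mean ± SD.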

[10] = Induction of apoptosis in mouse 3T3 cells assessed as necrotic cells at 10 uM measured after 24 hrs by Annexin V-FITC/propidium iodide staining based flow cytometry (reference value: 0%); format: cell-based; settings: 3t3, 24 h; method in brief: as §3
[11] = Induction of apoptosis in mouse 3T3 cells assessed as early apoptotic cells at 10 uM measured after 24 hrs by Annexin V-FITC/propidium iodide staining based flow cytometry (Rvb <= 0.97%); format: cell-based; settings: 3t3, 24 h; method in brief: as §3
[12] = Cytotoxicity against mouse 3T3 cells assessed as cell viability at 0.1 uM measured after 24 hrs by MTT assay relative to control; format: cell-based; settings: read-out: Activity; method in brief: as §2
[13] = target: Acetylcholinesterase (Electrophorus electricus) (UniProt O42275); experiment: Inhibition of electric eel AChE at 100 uM using acetylthiocholine iodide as substrate preincubated for 10 mins followed by substrate addition and measured for 10 mins by Ellman's method relative to control; settings: time 20.0 min
Method in brief: (§4)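 Ellman single-concentration screen in 50 mM Tris-HCl pH 8.0 with DTNB (6.8 mM stock) and 1% DMSO. Enzyme solution 0.4 U/mL AChE or 0.8 U/mL BChE. Compound and enzyme preincubated 10 min at 25 °C, then ATI (10 mM stock) or BTI (30 mM stock) added. A412 followed for 10 min, blank-subtracted, % inhibition versus no-compound control. Triplicate.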

[14] = Antioxidant activity assessed as trolox equivalent of AAPH radical scavenging activity at 10 uM measured every min for 90 mins by ORAC-FL assay; format: functional
Method in brief: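 ORAC-FL in 75 mM phosphate buffer pH 7.4. Sample and fluorescein (150 nM final) preincubated 15 min at 37 °C, then AAPH (12 mM final) added. Fluorescence (ex 485/em 535 nm) read each minute for 90 min. Net AUC after blank subtraction, converted to Trolox equivalents from a Trolox curve (0.5–8, final; Trolox = 1). Duplicate wells, three independent assays.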

[15] = Induction of apoptosis in mouse 3T3 cells assessed as late apoptotic cells at 10 uM measured after 24 hrs by Annexin V-FITC/propidium iodide staining based flow cytometry (reference value: 0.1 to 0.13%); format: cell-based; settings: 3t3, 24 h; method in brief: as §3
[16] = target: Cholinesterase (Equus caballus) (UniProt P81908); experiment: Inhibition of equine serum BChE at 100 uM using butyrylthiocholine iodide as substrate preincubated for 10 mins followed by substrate addition and measured for 10 mins by Ellman's method relative to control; settings: time 20.0 min; method in brief: as §4
Acetylcholinesterase [17] = target: Acetylcholinesterase (Electrophorus electricus, UniProt O42275); experiment: Inhibition of electric eel AChE using acetylthiocholine iodide as substrate preincubated for 10 mins followed by substrate addition and measured for 10 mins by Ellman's method
[18] = target: Amyloid-beta precursor protein (Homo sapiens) (UniProt P05067); experiment: Inhibition of amyloid beta (1 to 42) (unknown origin) self-induced aggregation at 50 uM by Thioflavin T based fluorometric assay relative to control
Method in brief: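 Thioflavin T fluorometric assay of Aβ1-42 self-aggregation, with inhibitor and Aβ42 both at 50 (equimolar). Samples dissolved in DMSO. Result given as % inhibition, mean of two independent experiments each run in triplicate.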

[19] = Cytotoxicity against mouse 3T3 cells assessed as cell viability at 1 uM measured after 24 hrs by MTT assay relative to control; format: cell-based; settings: read-out: Activity; method in brief: as §2
Cholinesterase [20] = target: Cholinesterase (Equus caballus, UniProt P81908); experiment: Inhibition of equine serum BChE using butyrylthiocholine iodide as substrate preincubated for 10 mins followed by substrate addition and measured for 10 mins by Ellman's method
Method in brief: (§5)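 BChE (0.8 U/mL solution) preincubated with inhibitor 10 min at 25 °C in Tris-HCl pH 8.0 with DTNB and 1% DMSO, then BTI (30 mM stock) added. A412 read over 10 min, blank-corrected. IC50 from log[inhibitor] versus % inhibition. Triplicate, mean ± SD.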

Cholinesterase [21] = target: Cholinesterase (Homo sapiens, UniProt P06276); experiment: Inhibition of recombinant human BChE using butyrylthiocholine iodide as substrate preincubated for 10 mins followed by substrate addition and measured for 10 mins by Ellman's method; method in brief: as §5
Sequence of Cholinesterase (Homo sapiens, UniProt P06276) (P06276 whole entry): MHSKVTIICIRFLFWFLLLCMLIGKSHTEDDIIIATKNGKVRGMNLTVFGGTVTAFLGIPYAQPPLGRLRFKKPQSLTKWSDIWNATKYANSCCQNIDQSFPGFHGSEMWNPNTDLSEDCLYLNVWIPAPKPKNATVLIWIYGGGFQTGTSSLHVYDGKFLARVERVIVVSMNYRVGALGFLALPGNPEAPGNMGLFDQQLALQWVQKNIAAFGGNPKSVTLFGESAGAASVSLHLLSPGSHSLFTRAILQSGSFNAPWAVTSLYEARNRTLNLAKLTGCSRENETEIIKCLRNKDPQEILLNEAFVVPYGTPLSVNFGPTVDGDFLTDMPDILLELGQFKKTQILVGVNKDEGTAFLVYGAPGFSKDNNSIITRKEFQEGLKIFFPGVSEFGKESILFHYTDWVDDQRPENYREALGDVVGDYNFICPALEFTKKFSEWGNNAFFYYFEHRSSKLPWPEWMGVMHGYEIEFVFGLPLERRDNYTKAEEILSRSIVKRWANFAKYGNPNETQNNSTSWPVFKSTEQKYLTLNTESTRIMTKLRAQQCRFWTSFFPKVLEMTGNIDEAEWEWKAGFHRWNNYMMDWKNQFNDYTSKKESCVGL

Sequence of Amyloid-beta precursor protein (Homo sapiens) (P05067 whole entry): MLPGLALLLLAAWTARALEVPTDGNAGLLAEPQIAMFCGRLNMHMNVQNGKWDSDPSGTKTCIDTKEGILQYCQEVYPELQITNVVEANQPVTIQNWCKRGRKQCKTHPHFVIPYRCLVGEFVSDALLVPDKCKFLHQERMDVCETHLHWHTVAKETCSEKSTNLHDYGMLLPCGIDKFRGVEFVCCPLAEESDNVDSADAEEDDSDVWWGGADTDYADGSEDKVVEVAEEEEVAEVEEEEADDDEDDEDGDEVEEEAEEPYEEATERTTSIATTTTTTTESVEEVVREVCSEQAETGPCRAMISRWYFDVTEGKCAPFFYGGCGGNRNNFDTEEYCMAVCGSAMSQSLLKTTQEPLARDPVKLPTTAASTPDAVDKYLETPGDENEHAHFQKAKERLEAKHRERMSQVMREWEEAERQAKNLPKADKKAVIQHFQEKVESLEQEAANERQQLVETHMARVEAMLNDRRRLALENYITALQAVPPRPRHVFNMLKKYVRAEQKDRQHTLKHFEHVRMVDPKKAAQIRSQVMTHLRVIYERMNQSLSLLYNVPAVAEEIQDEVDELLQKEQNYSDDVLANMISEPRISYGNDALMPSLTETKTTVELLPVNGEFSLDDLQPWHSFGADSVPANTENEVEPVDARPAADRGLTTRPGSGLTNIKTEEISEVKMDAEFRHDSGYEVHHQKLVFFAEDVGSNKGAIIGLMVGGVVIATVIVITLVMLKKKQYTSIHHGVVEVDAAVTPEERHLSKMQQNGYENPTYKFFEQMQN
Sequence of Cholinesterase (Equus caballus) (P81908 whole entry): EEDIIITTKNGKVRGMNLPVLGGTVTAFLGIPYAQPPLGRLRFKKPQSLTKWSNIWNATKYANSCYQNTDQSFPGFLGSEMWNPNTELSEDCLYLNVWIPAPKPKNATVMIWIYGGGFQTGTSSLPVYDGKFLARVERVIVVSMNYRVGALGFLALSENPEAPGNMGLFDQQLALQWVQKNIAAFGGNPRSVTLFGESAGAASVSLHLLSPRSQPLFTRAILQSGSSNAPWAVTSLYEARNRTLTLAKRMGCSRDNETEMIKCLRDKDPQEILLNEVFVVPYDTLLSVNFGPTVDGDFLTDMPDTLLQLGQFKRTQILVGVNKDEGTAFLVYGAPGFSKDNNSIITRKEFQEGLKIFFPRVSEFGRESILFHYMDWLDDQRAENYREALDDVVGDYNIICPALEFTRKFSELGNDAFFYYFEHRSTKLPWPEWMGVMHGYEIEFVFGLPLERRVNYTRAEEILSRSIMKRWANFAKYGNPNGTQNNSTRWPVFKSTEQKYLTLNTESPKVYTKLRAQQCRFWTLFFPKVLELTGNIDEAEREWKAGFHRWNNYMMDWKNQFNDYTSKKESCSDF
Sequence of Acetylcholinesterase (Electrophorus electricus) (O42275 24-633 limits assumed): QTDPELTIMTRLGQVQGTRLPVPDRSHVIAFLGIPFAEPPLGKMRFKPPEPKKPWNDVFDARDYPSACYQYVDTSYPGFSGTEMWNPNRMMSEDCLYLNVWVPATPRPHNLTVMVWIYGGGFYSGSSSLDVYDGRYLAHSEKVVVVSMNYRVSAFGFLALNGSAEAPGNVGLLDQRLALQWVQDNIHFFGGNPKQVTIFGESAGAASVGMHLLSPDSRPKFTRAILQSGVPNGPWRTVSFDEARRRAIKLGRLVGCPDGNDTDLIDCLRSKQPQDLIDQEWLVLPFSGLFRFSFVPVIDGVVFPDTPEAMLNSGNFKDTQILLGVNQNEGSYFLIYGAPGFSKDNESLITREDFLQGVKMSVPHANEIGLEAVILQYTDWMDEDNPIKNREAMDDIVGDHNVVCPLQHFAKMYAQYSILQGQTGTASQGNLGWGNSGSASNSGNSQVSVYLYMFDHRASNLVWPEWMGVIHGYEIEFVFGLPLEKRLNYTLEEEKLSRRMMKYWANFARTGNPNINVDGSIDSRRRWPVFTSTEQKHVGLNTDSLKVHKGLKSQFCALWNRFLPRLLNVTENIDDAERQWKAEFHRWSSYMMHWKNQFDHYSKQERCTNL
Sequence of Acetylcholinesterase (Electrophorus electricus, UniProt O42275) (O42275 whole entry): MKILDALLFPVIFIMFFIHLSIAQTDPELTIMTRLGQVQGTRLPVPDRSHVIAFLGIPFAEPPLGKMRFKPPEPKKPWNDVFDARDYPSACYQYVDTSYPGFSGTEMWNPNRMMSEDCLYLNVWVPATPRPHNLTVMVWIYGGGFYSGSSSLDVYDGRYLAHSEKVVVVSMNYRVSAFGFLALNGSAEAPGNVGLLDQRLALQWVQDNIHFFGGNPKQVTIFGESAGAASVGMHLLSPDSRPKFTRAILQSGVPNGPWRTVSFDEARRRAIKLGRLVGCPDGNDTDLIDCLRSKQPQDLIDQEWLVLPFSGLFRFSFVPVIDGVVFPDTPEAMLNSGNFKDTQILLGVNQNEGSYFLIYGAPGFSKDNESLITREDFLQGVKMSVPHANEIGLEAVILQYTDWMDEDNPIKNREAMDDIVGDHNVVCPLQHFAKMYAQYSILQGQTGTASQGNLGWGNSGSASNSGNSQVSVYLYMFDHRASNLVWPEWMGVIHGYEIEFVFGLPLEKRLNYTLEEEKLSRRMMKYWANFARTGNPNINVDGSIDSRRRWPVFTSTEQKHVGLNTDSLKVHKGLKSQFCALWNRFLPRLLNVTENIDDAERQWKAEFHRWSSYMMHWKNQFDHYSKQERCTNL
Sequence of Acetylcholinesterase (Homo sapiens, UniProt P22303) (P22303 whole entry): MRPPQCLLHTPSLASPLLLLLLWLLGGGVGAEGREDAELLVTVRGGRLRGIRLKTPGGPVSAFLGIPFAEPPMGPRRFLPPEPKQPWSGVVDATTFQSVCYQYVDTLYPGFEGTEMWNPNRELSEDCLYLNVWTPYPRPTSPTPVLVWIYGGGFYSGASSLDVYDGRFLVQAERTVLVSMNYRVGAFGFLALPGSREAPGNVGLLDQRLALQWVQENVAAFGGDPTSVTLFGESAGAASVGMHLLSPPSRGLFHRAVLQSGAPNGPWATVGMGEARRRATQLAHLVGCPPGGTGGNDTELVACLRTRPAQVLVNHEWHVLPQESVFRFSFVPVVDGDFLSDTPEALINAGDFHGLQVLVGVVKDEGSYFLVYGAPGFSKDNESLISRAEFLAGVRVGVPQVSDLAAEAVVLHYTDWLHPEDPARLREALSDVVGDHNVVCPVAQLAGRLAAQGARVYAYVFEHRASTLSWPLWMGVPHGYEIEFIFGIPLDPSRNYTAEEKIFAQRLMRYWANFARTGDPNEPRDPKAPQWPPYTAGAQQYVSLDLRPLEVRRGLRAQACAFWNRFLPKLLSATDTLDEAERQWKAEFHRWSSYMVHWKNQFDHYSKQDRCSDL
Sequence of Cholinesterase (Equus caballus, UniProt P81908) (P81908 whole entry): as the sequence (P81908 whole entry) above

Row | Compound | Activity (THP-1 [1]) | Activity (Homo sapiens [2]) | Activity (THP-1 [3]) | Activity (THP-1 [4]) | Activity (Homo sapiens [5]) | Activity (THP-1 [6]) | viability at 24 h, 10 µM [8] | viability at 24 h, 10 µM [9] | Activity [10] | Activity [11] | viability at 24 h, 0.1 µM [12] | inhibition [13] | Activity [14] | Activity [15] | inhibition [16] | inhibition [18] | viability at 24 h, 1 µM [19] | also measured
1 | COc1cc2c(cc1OC)C(=O)C(CC1CCN(Cc3ccccc3)CC1)C2 (configuration not stated) | Active | 95.4% | Active | Active | 90.2% | Active | – | – | – | – | – | – | – | – | – | – | – | –
2 | Cn1c(=O)sc2cc(C(=O)CCN3CCN(Cc4ccccc4)CC3)ccc21 | Active | – | Active | Active | – | Active | 92.6% | 98.3% | 0.4% | 1.03% | 102% | 99% | 3.7 equiv | 0.1% | < 10% | 57.5% | 99.3% | IC50 (Acetylcholinesterase [7]): 0.46 µM; IC50 (Acetylcholinesterase [17]): 0.34 µM
3 | Cn1c(=O)sc2cc(NC(=O)CCCCN3CCC(c4ccccc4)CC3)ccc21 | Active | 98.4% | Active | Active | 81.5% | Active | 93.6% | 93.8% | <= 0.23% | 1.73% | 98.9% | 30% | 2.61 equiv | 0.33% | 96% | 55.6% | 97.1% | IC50 (Cholinesterase [20]): 2.98 µM; IC50 (Cholinesterase [21]): 2.56 µM
